Measurements from ChEMBL document CHEMBL5532673, “Design and Discovery of Novel NLRP3 Inhibitors and PET Imaging Radiotracers Based on a 1,2,3-Triazole-Bearing Scaffold” (J Med Chem, 2024).
Activity calls are given as the source filed them. The calls are words filed in the database; no cut-off is given here.

Experiments:
[1] = biological target: NACHT, LRR and PYD domains-containing protein 3 (Mus musculus, UniProt Q8R4B8); assay: Inhibition of NLRP3 inflammasome activation in LPS treated mouse J774.A1 cells assessed as inhibition of ATP-stimulated IL-1beta secretion pre-incubated for 30 mins followed by ATP addition measured after 30 mins by ELISA; type: cell-based
NACHT, LRR and PYD domains-containing protein 3, sequence (Q8R4B8 whole entry, the tested form may be a part): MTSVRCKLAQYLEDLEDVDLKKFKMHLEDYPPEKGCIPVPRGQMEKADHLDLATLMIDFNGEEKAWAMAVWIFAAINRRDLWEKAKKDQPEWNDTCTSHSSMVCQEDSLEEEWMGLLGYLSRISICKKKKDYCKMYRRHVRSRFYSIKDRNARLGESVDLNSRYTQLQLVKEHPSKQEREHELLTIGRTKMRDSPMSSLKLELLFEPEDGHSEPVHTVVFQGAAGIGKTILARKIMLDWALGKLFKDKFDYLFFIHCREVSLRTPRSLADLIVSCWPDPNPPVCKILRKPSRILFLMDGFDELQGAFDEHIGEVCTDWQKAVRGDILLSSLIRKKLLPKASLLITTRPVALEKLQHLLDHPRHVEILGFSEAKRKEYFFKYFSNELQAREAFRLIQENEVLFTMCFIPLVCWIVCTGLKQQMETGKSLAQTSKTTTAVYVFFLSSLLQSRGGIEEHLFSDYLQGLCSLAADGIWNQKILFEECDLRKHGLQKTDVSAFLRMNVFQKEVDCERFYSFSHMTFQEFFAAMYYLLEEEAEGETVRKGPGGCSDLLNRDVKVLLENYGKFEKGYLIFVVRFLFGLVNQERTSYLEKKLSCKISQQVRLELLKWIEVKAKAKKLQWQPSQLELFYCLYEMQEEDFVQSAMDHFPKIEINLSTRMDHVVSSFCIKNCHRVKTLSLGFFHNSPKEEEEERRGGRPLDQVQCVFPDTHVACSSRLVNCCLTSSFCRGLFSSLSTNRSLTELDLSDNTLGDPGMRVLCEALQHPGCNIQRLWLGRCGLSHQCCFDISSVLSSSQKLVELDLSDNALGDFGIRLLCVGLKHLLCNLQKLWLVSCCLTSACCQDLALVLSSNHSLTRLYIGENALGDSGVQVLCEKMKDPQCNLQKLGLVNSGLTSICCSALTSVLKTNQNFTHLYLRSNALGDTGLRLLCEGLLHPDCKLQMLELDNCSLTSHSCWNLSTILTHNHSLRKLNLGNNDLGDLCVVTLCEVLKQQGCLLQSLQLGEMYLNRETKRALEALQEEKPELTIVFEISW
How it was run: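 Murine J774A.1 macrophages seeded at 1×10^5 cells/well overnight, then primed with E. coli O111:B4 LPS (final 1 µg/mL) for 4.5 h. Compounds added for 30 min, then ATP (5 mM) for 30 min to activate NLRP3. IL-1β released into the supernatant quantified by mouse IL-1β ELISA.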

[2] = Drug uptake in monkey hippocampus at iv administration by PET/MR imaging analysis; type: ADME, organism-based, Macaca mulatta; settings: rhesus monkey, in vivo
How it was run: (§1)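 Single rhesus macaque (n=1). Radiotracer 5.20 mCi given i.v. through an antecubital catheter. Dynamic PET/MR acquired on a 3T scanner with a BrainPET insert, 3D-OSEM reconstruction, registration to the INIA19/NeuroMaps atlas. Regional activity expressed as SUV, with an arterial line for plasma metabolite analysis.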

[3] = Drug uptake in monkey brain assessed as standardized uptake value at iv administration by PET/MR imaging analysis; type: ADME, organism-based, Macaca mulatta; settings: rhesus monkey, in vivo; how it was run: as §1
[4] = Drug uptake in monkey putamen at iv administration by PET/MR imaging analysis; type: ADME, organism-based, Macaca mulatta; settings: rhesus monkey, in vivo; how it was run: as §1
[5] = Drug uptake in monkey cerebellum at iv administration by PET/MR imaging analysis; type: ADME, organism-based, Macaca mulatta; settings: rhesus monkey, in vivo; how it was run: as §1
[6] = Drug uptake in monkey insula at iv administration by PET/MR imaging analysis; type: ADME, organism-based, Macaca mulatta; settings: rhesus monkey, in vivo; how it was run: as §1
[7] = Drug uptake in monkey thalamus at iv administration by PET/MR imaging analysis; type: ADME, organism-based, Macaca mulatta; settings: rhesus monkey, in vivo; how it was run: as §1
[8] = biological target: NACHT, LRR and PYD domains-containing protein 3 (Mus musculus) (UniProt Q8R4B8); assay: Binding affinity to NLRP3 in wild type C57BL/6 mouse brain incubated for 20 mins by autoradiography; type: tissue-based; settings: tested as the 11C-labelled form
NACHT, LRR and PYD domains-containing protein 3 (Mus musculus), sequence (Q8R4B8 whole entry, the tested form may be a part): as above
How it was run: (§2)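 Frozen mouse brain sections preincubated in 50 mM Tris-HCl pH 7.4 for 30 min at ambient temperature, then incubated 20 min at ambient temperature with [11C]8 (5 mCi/L, ~1 nM). For blocking, unlabeled ligand (10 μM) added to the incubation solution beforehand (n = 4). Sections washed in Tris-HCl (3 × 5 min), dried, exposed to imaging plates 120 min; ROI signal given as DLU/mm2.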

[9] = biological target: T1, Interferon-inducible protein AIM2 (Mus musculus) (UniProt Q91VJ1); assay: Inhibition of AIM2 inflammasome activation in LPS treated mouse J774.A1 cells assessed as inhibition of IL-1beta secretion at 10 uM pre-incubated for 1 hr followed by Poly (dA:dT) stimulation for 4 hrs by ELISA; type: cell-based; settings: time 5.0 hrs
T1 sequence (whole entry): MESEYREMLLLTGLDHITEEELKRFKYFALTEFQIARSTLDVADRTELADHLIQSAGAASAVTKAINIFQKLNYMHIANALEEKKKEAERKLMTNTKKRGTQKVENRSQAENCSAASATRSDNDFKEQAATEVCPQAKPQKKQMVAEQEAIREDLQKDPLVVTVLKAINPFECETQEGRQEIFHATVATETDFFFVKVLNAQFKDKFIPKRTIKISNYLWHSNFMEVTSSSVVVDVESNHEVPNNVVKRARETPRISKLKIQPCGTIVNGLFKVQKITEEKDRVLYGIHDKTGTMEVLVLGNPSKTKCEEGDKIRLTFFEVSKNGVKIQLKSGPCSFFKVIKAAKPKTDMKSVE
How it was run: (§3)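 J774A.1 cells at 1×10^5/well, plated overnight. Co-treated with LPS (1 µg/mL) and compound for 1 h. AIM2 triggered by poly(dA:dT) (4 µg/mL) transfected with Lipofectamine 2000 for 4 h. NLRC4 triggered by flagellin (1 µg/mL) delivered with a transfection kit for 6 h. Supernatant IL-1β read by mouse ELISA.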

[10] = biological target: NACHT, LRR and PYD domains-containing protein 3 (Mus musculus) (UniProt Q8R4B8); assay: Inhibition of NLRP3 inflammasome activation in LPS treated mouse J774.A1 cells assessed as inhibition of TNF-alpha secretion at 0.1 to 10 uM followed by LPS addition measured after 4.5 hrs by ELISA; type: cell-based; settings: dose 0.1-10 µM
[11] = biological target: NACHT, LRR and PYD domains-containing protein 3 (Mus musculus) (UniProt Q8R4B8); assay: Binding affinity to NLRP3 in wild type C57BL/6 mouse brain incubated for 20 mins in presence of compound 8 by autoradiography; type: tissue-based; settings: tested as the 11C-labelled form; how it was run: as §2
[12] = biological target: NACHT, LRR and PYD domains-containing protein 3 (Mus musculus) (UniProt Q8R4B8); assay: Inhibition of NLRP3 inflammasome activation in LPS treated mouse J774.A1 cells assessed as inhibition of nigericin-stimulated IL-1beta secretion at 0.1 to 1 uM pre-incubated for 30 mins followed by nigericin addition measured after 30 mins by ELISA; type: cell-based; settings: dose 0.1-1 µM, time 60.0 min
[13] = biological target: NLR family CARD domain-containing protein 4 (Mus musculus) (UniProt Q3UP24); assay: Inhibition of NLRC4 inflammasome activation in LPS treated mouse J774.A1 cells assessed as inhibition of IL-1beta secretion at 10 uM pre-incubated for 1 hr followed by flagellin stimulation for 6 hrs by ELISA; type: cell-based; settings: time 7.0 hrs; how it was run: as §3
NLR family CARD domain-containing protein 4 (Mus musculus), sequence (Q3UP24 whole entry, the tested form may be a part): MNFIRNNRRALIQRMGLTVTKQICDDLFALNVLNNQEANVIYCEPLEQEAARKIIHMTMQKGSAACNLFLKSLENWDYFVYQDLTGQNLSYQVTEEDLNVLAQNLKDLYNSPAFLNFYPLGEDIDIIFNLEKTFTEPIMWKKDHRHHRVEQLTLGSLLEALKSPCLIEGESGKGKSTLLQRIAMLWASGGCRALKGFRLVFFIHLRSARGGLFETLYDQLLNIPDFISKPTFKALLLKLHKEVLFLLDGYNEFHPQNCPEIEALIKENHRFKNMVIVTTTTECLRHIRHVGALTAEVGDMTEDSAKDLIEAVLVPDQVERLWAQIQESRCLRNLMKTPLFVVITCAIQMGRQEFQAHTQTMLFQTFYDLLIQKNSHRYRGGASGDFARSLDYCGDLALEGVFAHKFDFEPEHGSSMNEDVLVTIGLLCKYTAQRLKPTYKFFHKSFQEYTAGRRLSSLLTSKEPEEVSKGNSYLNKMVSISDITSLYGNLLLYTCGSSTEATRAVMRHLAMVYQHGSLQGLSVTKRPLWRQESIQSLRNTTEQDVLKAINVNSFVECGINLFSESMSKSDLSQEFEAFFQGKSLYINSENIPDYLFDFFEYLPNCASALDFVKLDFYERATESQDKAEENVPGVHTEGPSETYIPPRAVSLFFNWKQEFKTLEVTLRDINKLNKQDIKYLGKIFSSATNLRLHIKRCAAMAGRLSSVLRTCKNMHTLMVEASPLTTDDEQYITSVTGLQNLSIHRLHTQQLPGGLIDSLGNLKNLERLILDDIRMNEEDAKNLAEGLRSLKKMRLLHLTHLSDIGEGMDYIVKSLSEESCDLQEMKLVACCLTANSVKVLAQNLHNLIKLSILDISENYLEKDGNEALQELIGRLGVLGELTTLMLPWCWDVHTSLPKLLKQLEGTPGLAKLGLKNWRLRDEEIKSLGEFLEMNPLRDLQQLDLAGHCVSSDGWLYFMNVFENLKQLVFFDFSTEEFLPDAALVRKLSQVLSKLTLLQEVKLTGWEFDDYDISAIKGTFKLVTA

[14] = biological target: NACHT, LRR and PYD domains-containing protein 3 (Mus musculus) (UniProt Q8R4B8); assay: Binding affinity to NLRP3 in C57BL/6 mouse brain expressing nIrp3-/- incubated for 20 mins by autoradiography; type: tissue-based; settings: tested as the 11C-labelled form; how it was run: as §2
[15] = biological target: NACHT, LRR and PYD domains-containing protein 3 (Mus musculus) (UniProt Q8R4B8); assay: Inhibition of NLRP3 inflammasome activation in LPS treated mouse J774.A1 cells assessed as inhibition of ATP-stimulated IL-1beta secretion at 0.1 to 1 uM pre-incubated for 30 mins followed by ATP addition measured after 30 mins by ELISA; type: cell-based; settings: dose 0.1-1 µM, time 60.0 min
How it was run: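 J774A.1 cells plated at 1 × 10^5 cells/well overnight, primed with E. coli 0111:B4 LPS (final 1 μg/mL) for 4.5 h. Compound added for 30 min, then ATP (5 mM) for 30 min to activate NLRP3. IL-1β in supernatant measured by mouse IL-1β ELISA.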

[16] = biological target: NACHT, LRR and PYD domains-containing protein 3 (Mus musculus) (UniProt Q8R4B8); assay: Binding affinity to NLRP3 in wild type C57BL/6 mouse brain incubated for 20 mins in presence of compound MCC950 by autoradiography; type: tissue-based; settings: tested as the 11C-labelled form; how it was run: as §2
[17] = biological target: NLR family CARD domain-containing protein 4 (Mus musculus) (UniProt Q3UP24); assay: Inhibition of NLRC4 inflammasome activation in LPS treated mouse J774.A1 cells assessed as inhibition of IL-1beta secretion at 3 uM pre-incubated for 1 hr followed by flagellin stimulation for 6 hrs by ELISA; type: cell-based; settings: time 7.0 hrs; how it was run: as §3
[18] = biological target: NACHT, LRR and PYD domains-containing protein 3 (Mus musculus) (UniProt Q8R4B8); assay: Inhibition of NLRP3 inflammasome activation in LPS treated mouse J774.A1 cells assessed as inhibition of TNF-alpha secretion at <=3 uM followed by LPS addition measured after 4.5 hrs by ELISA; type: cell-based
[19] = biological target: T1, Interferon-inducible protein AIM2 (Mus musculus); assay: Inhibition of AIM2 inflammasome activation in LPS treated mouse J774.A1 cells assessed as inhibition of IL-1beta secretion at 3 uM pre-incubated for 1 hr followed by Poly (dA:dT) stimulation for 4 hrs by ELISA; type: cell-based; settings: time 5.0 hrs; how it was run: as §3

SMILES | IC50 ([1]; read-out: IC50) | further results
CCCOc1ccc(Cl)cc1Cn1cc(-c2ccc(C(F)(F)F)cc2)nn1 | 12.8 µM | –
COC(=O)c1ccc(-c2cn(Cc3ccccc3)nn2)cc1 | – | IC50 ([1]; j774.a1): Not Active
CCCOc1ccc(Cl)cc1Cn1cc(-c2ccc(C(=O)OC)cc2)nn1 | 1.21 µM | –
COC(=O)c1ccc(-c2cn(Cc3cc(Cl)ccc3O[11CH3])nn2)cc1 | – | Drug uptake [2]: Active; SUV [3]: > 3; Drug uptake [4]: Active; Drug uptake [5]: Active; Drug uptake [6]: Active; Drug uptake [7]: Active
COC(=O)c1ccc(-c2cn(Cc3cc(F)ccc3OC)nn2)cc1 | 1.5 µM | –
COc1ccc(Cl)cc1Cn1cc(-c2ccc(C(=O)N3CCC3)cc2)nn1 | 1.43 µM | –
COC(=O)c1ccc(-c2cn(Cc3cc(Cl)ccc3OC)nn2)cc1 | – | Activity [8]: Active; inhibition [9]: inactive; inhibition [10]: inactive; Activity [11]: Active; inhibition [12]: Active; inhibition [13]: inactive; Activity [14]: Active; inhibition [15]: Active; Activity [16]: Active
COC(=O)c1ccc(-c2cn(Cc3cc(F)cc(F)c3OC)nn2)cc1 | – | IC50 ([1]; j774.a1): Not Active
COC(=O)c1cccc(-c2cn(Cc3cc(Cl)ccc3OC)nn2)c1 | 1.61 µM | –
COC(=O)c1ccc(-c2cn(Cc3cc(Cl)ccc3OC)nn2)nc1 | 2.31 µM | –
CCCOc1ccc(Cl)cc1Cn1cc(-c2ccc(S(N)(=O)=O)cc2)nn1 | 1.51 µM | –
CNC(=O)c1ccc(-c2cn(Cc3cc(Cl)ccc3OC)nn2)cc1 | 4.21 µM | –
COc1ccc(-c2cn(Cc3cc(Cl)ccc3OC)nn2)cc1 | 1.31 µM | –
COC(=O)c1ccc(-c2cn(Cc3cc(Cl)ccc3O)nn2)cc1 | 3.13 µM | –
COC(=O)c1ccc(-c2cn(Cc3ccccc3OC(F)F)nn2)cc1 | 8.06 µM | –
COC(=O)c1ccc(-c2cn(Cc3cc(Cl)ccc3C(F)(F)F)nn2)cc1 | – | IC50 ([1]; j774.a1): Not Active
COC(=O)c1ccc(-c2cn(Cc3ccccc3OC)nn2)cc1 | 3.72 µM | –
CCCOc1ccc(Cl)cc1Cn1cc(-c2ccccc2)nn1 | – | inhibition [9]: Active; inhibition [13]: Active; inhibition [17]: Active; inhibition [18]: inactive; inhibition [19]: Active

Now from value to compound, other results behind:

IC50 ([1]; read-out: IC50) | SMILES | further results
2.86 µM | COC(=O)c1ccc(-c2cn(Cc3c(OC)ccc(F)c3F)nn2)cc1 | –
4.28 µM | CCCOc1ccc(Cl)cc1Cn1cc(-c2ccc(F)cc2)nn1 | –
12 µM | CCCOc1ccc(Cl)cc1Cn1cc(-c2ccc(C(=O)O)cc2)nn1 | –
0.81 µM | COC(=O)c1ccc(-c2cn(Cc3cc(C(F)(F)F)ccc3OC)nn2)cc1 | –
0.51 µM | COC(=O)c1ccc(-c2cn(Cc3cc(Cl)cc(OC)c3)nn2)cc1 | –
2.03 µM | COC(=O)c1ccc(-c2cn(Cc3cc(Cl)ccc3OC)nn2)c(C)c1 | –
8.36 µM | CCCOc1ccc(Cl)cc1Cn1cc(-c2ccc(C)cc2)nn1 | –
1.62 µM | COC(=O)c1ccc(-c2cn(Cc3cc(Cl)ccc3OC)nn2)c(F)c1 | –
1.07 µM | COC(=O)c1ccc(-c2cn(Cc3cc(Br)ccc3OC)nn2)cc1 | –
2.47 µM | COC(=O)c1ccc(-c2cn(Cc3cc(F)c(F)cc3OC)nn2)cc1 | –
14 µM | COc1ccc(Cl)cc1Cn1cc(-c2ccc(C(=O)O)cc2)nn1 | –
2.16 µM | COC(=O)c1ccc(-c2cn(Cc3cccc(Cl)c3)nn2)cc1 | –
